Compound activity deposited in PubChem BioAssay by The Scripps Research Institute Molecular Screening Center.
Most compounds without a hit are left out; they make up all but 3.2% or so of the library.
LEDGF integ inh – blocks HIV-1 LEDGF/p75-dependent DNA integration. TR-FRET IN-LEDGF/p75 DNA integration, Eu/Cy5. inhibition, % at 3.7 µM. 370,000 tested, 0.64% active. AID 743269;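 active means inhibition above the screen-wide mean plus 3 SD, cut at about 13% in these data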;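 further: signal is the Cy5 over europium emission ratio at 671 and 618 nm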
rCAG binder – r(CAG) repeat RNA binding. TO-PRO-1 dye displacement fluorescence. inhibition, % at 3 µM. 370,000 tested, 1.3% active;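 active means inhibition above the plate cutoff, the mean of all test compounds on that plate plus 3 SD, cut at about 35% in these data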;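 further: higher means more dye released from RNA so lower well fluorescence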
PRMT1 inh – inhibitors of human PRMT1; recombinant PRMT1, activity-based probe fluorescence polarization; inhibition, % at 2.79 µM; 370,000 tested, 1.3% active;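 active means inhibition above about 21% made by adding two undisclosed values, limit read from the data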
HTRA1 inh – inhibitors of human serine peptidase HTRA1; Q92743; recombinant HTRA1, FP-rhodamine activity-based probe, fluorescence polarization; inhibition, % at 5.96 µM; 340,000 tested, 0.5% active; in the data active means inhibition above about 36%
DAGLB inh – blocks human DAGLB lipase activity; inhibition, % at 5.17 µM; HEK293T DAGLB membrane lysate, EnzChek fluorogenic substrate; 340,000 tested, 0.059% active; AID 504411; in the data active means inhibition above about 34%
ABHD4 inh – inhibitors of mouse ABHD4 | Q8VD66 | 370,000 tested, 0.54% active | purified mABHD4, FP-Rh probe fluorescence polarization | inhibition, % at 8.92 µM;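 active means inhibition exceeding the mean over every tested compound plus 3 SD, cut at about 30% in these data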
Target sequence (Q8VD66 whole entry, looked up): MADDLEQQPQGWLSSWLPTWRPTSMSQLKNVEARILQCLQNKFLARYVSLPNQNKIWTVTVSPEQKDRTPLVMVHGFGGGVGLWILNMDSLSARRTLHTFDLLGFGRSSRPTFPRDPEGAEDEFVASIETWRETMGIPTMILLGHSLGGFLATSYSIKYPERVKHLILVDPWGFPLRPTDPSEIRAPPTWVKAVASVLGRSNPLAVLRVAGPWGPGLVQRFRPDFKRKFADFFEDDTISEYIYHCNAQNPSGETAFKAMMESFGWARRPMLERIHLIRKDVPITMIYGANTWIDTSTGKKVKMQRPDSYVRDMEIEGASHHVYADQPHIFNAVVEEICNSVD
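Test system: mouse ABHD4 enzyme, wild type. Reagent: FP-Rh fluorescent activity-based probe, added after compound pre-incubation. Timing: pre-incubation 45 min, probe exposure 60 min, at 25 °C. Technique: FP readout, ex 525 nm / em 598 nm. Benchmarks: high control S159A mutant with DMSO, low control median of compound wells.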
ABHD4 confirm – confirmation of mouse ABHD4 inhibitors | shares compounds with ABHD4 inh | 1,800 tested, 55% active | inhibition, % at 8.92 µM | purified mABHD4, FP-Rh probe fluorescence polarization;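 active means mean inhibition across replicates above the hit cutoff set in the primary screen, cut at about 30% in these data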
A number is an active result; n = inactive; x = no result shown; ! = not confirmed by another sample.

SMILES | LEDGF integ inh | rCAG binder | PRMT1 inh | HTRA1 inh | DAGLB inh | ABHD4 inh | ABHD4 confirm
COc1ccc(N2C(=O)CS/C2=C\[N+](=O)[O-])cc1 | n | n | n | n | n | 30 | n
CCCCNc1c(-c2cccc(-c3cc(C(C)=O)cs3)c2)nc2cc(C)ccn12 | n | n | n | n | n | 42 | 46
CCCCCCSc1cc(-c2nc3cc(C)ccn3c2NCCCC)ccc1OC | n | n | n | n | n | 37! | 57
O=C(O)c1ccccc1C(=O)c1ccc(-c2ccccc2)cc1 | n | n | n | n | n | n | x
Oc1ccc(/C=N/NC(=S)Nc2cccnc2)c(O)c1 | n | n | n | n | n | n | x
Cc1cc(=O)oc2cc(OCC(=O)Nc3ccccc3C(=O)O)ccc12 | n | n | n | n | n | 35.2 | 39.2
COc1ccccc1OCCNC(=O)c1ccc2c(c1)OCCO2 | n | n | n | n | n | 30.7 | n
COc1c(F)c(F)c(C(=O)Nc2ccc(N3CCN(C(C)=O)CC3)c(Cl)c2)c(F)c1F | n | n | n | n | n | 31 | n
O=C1Nc2ccccc2/C1=C\C(=O)c1ccccc1 | n | n | n | n | n | n | x
O=[N+]([O-])c1cccc(/C=N/Nc2nc(NCc3ccccc3)nc(N3CCOCC3)n2)c1 | n | n | n | n | n | 46.7 | n
COCCN=c1scc(-c2cccs2)n1/N=C(\C)c1ccco1 | n | n | n | n | n | n | x
COc1ccc(S(=O)(=O)NNC(=O)C(=O)NNc2ccccn2)cc1 | n | n | n | n | n | 31 | n
c1ccc(-c2nc(-c3ccccn3)nc(-c3ccccn3)n2)nc1 | n | n | n | n | n | 35.4 | 46.8
COC(=O)c1c(NC(=O)CN2CCC3(O)CCCCC3C2c2ccc(F)cc2)sc(C)c1C (configuration not stated) | n | n | n | n | n | n | x
CCN(CC)C(=O)c1ccc2c(c1)NC(=O)C(C)(C)O2 | n | n | n | x | x | n | x
Cn1c(/N=C/c2c(O)ccc3ccccc23)nc2ccccc21 | n | n | n | n | n | 31 | n
O=C(NC(=S)Nc1ccc2[nH]c(=O)[nH]c2c1)c1ccccc1F | n | n | n | n | n | n | x
CCCCCCSc1cc(-c2nc3ccc(C)cn3c2NCc2ccccc2)ccc1OC | n | n | n | n | n | 40 | 47
CCC(C)Sc1cccc(-c2nc3ccc(C)cn3c2NCc2ccccc2)c1 (configuration not stated) | n | n | n | n | n | 36! | 32
CC(Oc1ccc2c(-c3ccccc3)cc(=O)oc2c1)C(=O)NCC1CCC(C(=O)O)CC1 (configuration not stated) | n | n | n | n | n | 48.7 | 38.5
O=C(C1=C(O)C(=O)N(CCc2ccccc2)C1c1cccs1)c1ccco1 (configuration not stated) | n | n | n | n | n | 35.1 | 31.5
COc1ccc(/C=C/C(=O)NC(=S)Nc2ccc(S(=O)(=O)Nc3cc(OC)ncn3)cc2)cc1 | n | n | n | x | x | n | x
COc1ccc(N2COC3c4cccc5cccc(c45)C32)cc1 (configuration not stated) | n | n | n | n | n | 43 | n
O=C(O)c1ccc2c(c1)C(=O)N(c1ccc(Nc3ccccc3)cc1)C2=O | n | n | n | n | n | 30.6 | n
CCOc1ccc(C2C(C#N)=C(N)Oc3cc(O)ccc32)cc1OCC (configuration not stated) | n | n | n | n | n | n | x
SMILES | LEDGF integ inh | rCAG binder | PRMT1 inh | HTRA1 inh | DAGLB inh | ABHD4 inh | ABHD4 confirm
O=C(O)COc1ccccc1/C=N/NC(=O)c1cc2ccccc2cc1O | n | n | n | n | n | 37 | n
CCOc1ccccc1N1CN(C2CCCCC2)CNC1=S | n | n | n | x | x | 70.2 | n
CCc1ccc2c(c1)/C(=C/C(=O)c1cccs1)C(=O)N2 | n | n | n | n | n | 37 | 56
Oc1ccc(/C=N/n2c(-c3ccccc3)n[nH]c2=S)cc1 | n | n | n | n | n | n | x
O=C(Nc1ccc2ccccc2c1)c1ccccc1O | n | n | n | n | n | n | x
CNC[C@H](Cc1ccccc1)NC[C@@H](Cc1cccc2ccccc12)NCCc1ccc(C)cc1 | n | n | n | n | n | 49 | 49
COc1cccc(N/N=C/c2cccc(Br)c2O)c1 | n | n | n | n | n | n | x
COc1ccc(/C=C2\Oc3cc(OCC(=O)N4CCC[C@H]4C(=O)O)ccc3C2=O)c(OC)c1 | x | x | x | n | n | x | x
